Calls of active or inactive are those of the source. No cut-off for these calls is given here.
Key:
Rattus norvegicus [1] = species on record: Rattus norvegicus; experiment: Evaluated for dopa accumulation (biochemical activity) in rat limbic system; type: functional
Procedure, shortened: (§1)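 Male Sprague-Dawley rats, 200-300 g. Compound dissolved in saline (sometimes with a little glacial acetic acid or warming), neutral pH, given sc at 50 μmol/kg. Dopa in limbic forebrain and striatum was measured by HPLC with electrochemical detection and expressed as percent of controls.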

Rattus norvegicus [2] = species on record: Rattus norvegicus; experiment: Evaluated for dopa accumulation (biochemical activity) in rat striatum; type: functional; procedure, shortened: as §1
Rattus norvegicus [3] = experiment: Evaluated for the dose giving a half-maximal decrease of dopa formation in the rat brain, at a dose of 310 (nmol/kg); type: functional
Procedure, shortened: (§2)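 Male Sprague-Dawley rats (200-300 g) received sc doses in saline, neutral pH. Dopa was measured in each brain area by HPLC with electrochemical detection. A separate dose-response curve was built per substance and brain area from four to six dose levels (n = 3-5). The dose giving half-maximal decrease of Dopa formation was estimated from that curve. Student's t-test was used, p ≤ 0.05.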

Rattus norvegicus [4] = experiment: Evaluated for dopa accumulation (biochemical activity) in rat striatum; Inactive at 50 umol/kg; type: functional, organism-based; procedure, shortened: as §1
Rattus norvegicus [5] = experiment: Evaluated for dopa accumulation (biochemical activity) in rat limbic system; Inactive at 50 umol/kg; type: functional, organism-based; procedure, shortened: as §1
Rattus norvegicus [6] = experiment: Evaluated for the dose giving a half-maximal decrease of dopa formation in the rat brain, at a dose of 39000 (nmol/kg); type: functional; procedure, shortened: as §2
Rattus norvegicus [7] = experiment: Evaluated for the dose giving a half-maximal decrease of dopa formation in the rat brain, at a dose of 13000 (nmol/kg); type: functional; procedure, shortened: as §2
Rattus norvegicus [8] = experiment: Evaluated for the dose giving a half-maximal decrease of dopa formation in the rat brain, at a dose of 213000 (nmol/kg); type: functional; procedure, shortened: as §2
Rattus norvegicus [9] = experiment: Evaluated for the dose giving a half-maximal decrease of dopa formation in the rat brain, at a dose of 3100 (nmol/kg); type: functional; procedure, shortened: as §2
Rattus norvegicus [10] = experiment: Evaluated for the dose giving a half-maximal decrease of dopa formation in the rat brain, at a dose of 1300 (nmol/kg); type: functional; procedure, shortened: as §2
Rattus norvegicus [11] = experiment: Evaluated for the dose giving a half-maximal decrease of dopa formation in the rat brain, at a dose of 50000 (nmol/kg); type: functional; procedure, shortened: as §2
Rattus norvegicus [12] = experiment: Evaluated for the dose giving a half-maximal decrease of dopa formation in the rat brain, at a dose of 31000 (nmol/kg); type: functional; procedure, shortened: as §2

Compound	ED50 (Rattus norvegicus [1])	ED50 (Rattus norvegicus [2])	other results
CCCN(CCC)[C@H]1CCc2c(O)cccc2C1.Cl	0.0037 µmol/kg	0.0037 µmol/kg	Accumulation counts (Rattus norvegicus [3]): <155 Counts
CCCN(CCC)[C@@H]1CCc2ccc(O)cc2C1	0.0095 µmol/kg	0.011 µmol/kg	
CCCN1CCC[C@H]2c3cccc(O)c3CC[C@H]21			ED50 (Rattus norvegicus [4]): inactive; ED50 (Rattus norvegicus [5]): inactive
CCCN(CCC)[C@H]1CCc2ccc(O)cc2C1	1.9 µmol/kg	2.4 µmol/kg	
CN1CCc2cccc3c2[C@H]1Cc1ccc(O)c(O)c1-3 [APOMORPHINE]	0.19 µmol/kg	0.22 µmol/kg	
CCCN(CCC)[C@@H]1CCc2c(O)cccc2C1.Cl	0.41 µmol/kg	0.65 µmol/kg	Accumulation counts (Rattus norvegicus [6]): <43
CCCN1CCC[C@H](c2cccc(O)c2)C1.Cl	1 µmol/kg	1.3 µmol/kg	Accumulation counts (Rattus norvegicus [7]): 78
CCCN1CCC[C@@H](c2cccc(O)c2)C1.Cl [PRECLAMOL HYDROCHLORIDE]	0.8 µmol/kg	1.7 µmol/kg	Accumulation counts (Rattus norvegicus [8]): 12
CCCN1CCC[C@H]2c3cccc(O)c3CC[C@@H]21	0.014 µmol/kg	0.014 µmol/kg	Accumulation counts (Rattus norvegicus [9]): <78 Counts; Accumulation counts (Rattus norvegicus [10]): <62 Counts
Br.CCCCN1CCCC2c3cc(O)ccc3CC[C@H]21 (some centres undefined)			Accumulation counts (Rattus norvegicus [11]): <75; ED50 (Rattus norvegicus [4]): inactive; ED50 (Rattus norvegicus [5]): inactive
CCCN1CCC[C@@H]2c3cccc(O)c3CC[C@H]21	0.32 µmol/kg	0.41 µmol/kg	Accumulation counts (Rattus norvegicus [11]): 31; Accumulation counts (Rattus norvegicus [12]): <138 Counts; Accumulation counts (Rattus norvegicus [9]): <59 Counts; ED50 (Rattus norvegicus [4]): inactive; ED50 (Rattus norvegicus [5]): inactive

— ChEMBL document CHEMBL1122890, “Resolved monophenolic 2-aminotetralins and 1,2,3,4,4a,5,6,10b-octahydrobenzo[f]quinolines: structural and stereochemical considerations for centrally acting pre- and postsynaptic dopamine-receptor agonists” (1985)
